From ChEMBL document CHEMBL3045119, “Synthesis and fungicidal activity of novel aminophenazine-1-carboxylate derivatives” (J Agric Food Chem, 2010)

Experiments:
Type in all cases: functional
Mycosphaerella arachidis = assay: Fungicidal activity against Mycosphaerella arachidis assessed as inhibition of mycelium growth at 50 ug/mL by mycelium growth rate method
Method in brief: (§1)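 Mycelium growth rate method: colony diameters measured once mycelia had grown completely, and the relative inhibition rate (%) calculated from the diameters by formula. Phenazine-1-carboxylic acid ran as control. Values are the average of three replicate results.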

Alternaria solani = assay: Fungicidal activity against Alternaria solani assessed as inhibition of mycelium growth at 50 ug/mL by mycelium growth rate method; method in brief: as §1
Fusarium graminearum = assay: Fungicidal activity against Fusarium graminearum assessed as inhibition of mycelium growth at 50 ug/mL by mycelium growth rate method; method in brief: as §1
Fusarium oxysporum = assay: Fungicidal activity against Fusarium oxysporum assessed as inhibition of mycelium growth at 50 ug/mL by mycelium growth rate method; method in brief: as §1
[1] = tested on: Botryosphaeria berengeriana; assay: Fungicidal activity against Botryosphaeria berengeriana assessed as inhibition of mycelium growth at 50 ug/mL by mycelium growth rate method; method in brief: as §1

| SMILES | inhibition at 50 µg/mL (Mycosphaerella arachidis) [%] | inhibition at 50 µg/mL (Alternaria solani) [%] | inhibition at 50 µg/mL (Fusarium graminearum) [%] | inhibition at 50 µg/mL (Fusarium oxysporum) [%] | inhibition at 50 µg/mL [1] [%] |
| --- | --- | --- | --- | --- | --- |
| COC(=O)c1cccc2nc3c(C(=O)CCc4ccccc4)cccc3nc12 | 0 | 4.3 | 30.3 | 28 | 31.4 |
| COC(=O)c1cccc2nc3c(C(=O)c4ccc(Cl)cc4Cl)cccc3nc12 | 0 | 3.4 | 27.3 | 7.1 | 10.7 |
| COC(=O)c1cccc2nc3c(S(=O)(=O)c4ccc([N+](=O)[O-])cc4)cccc3nc12 | 25 | 13.8 | 31.8 | 17.9 | 17.9 |
| COC(=O)c1cccc2nc3c(S(=O)(=O)c4ccccc4[N+](=O)[O-])cccc3nc12 | 0 | 3.4 | 43.2 | 0 | 28.6 |
| CCCCOC(=O)c1cccc2nc3c(C(=O)CCCCl)cccc3nc12 | 8.3 | 6.1 | 0 | 10.7 | 0 |
| COC(=O)c1cccc2nc3cc(C(C)=O)ccc3nc12 | 0 | 3.3 | 12.7 | 0 | 3.9 |
| COC(=O)c1cccc2nc3cc(C(=O)COC(C)=O)ccc3nc12 | 4 | 6.5 | 4.8 | 5.3 | 1.8 |
| COC(=O)c1cccc2nc3cc(C(=O)CCCCl)ccc3nc12 | 7.7 | 37.7 | 36.8 | 0 | 0 |
| COC(=O)c1cccc2nc3cc(C(=O)CCc4ccccc4)ccc3nc12 | 2.6 | 19.1 | 2.4 | 11.1 | 0 |
| COC(=O)c1cccc2nc3cc(C(=O)c4ccc(Cl)cc4Cl)ccc3nc12 | 0 | 3 | 0 | 7.1 | 0 |
| COC(=O)c1cccc2nc3cc(S(=O)(=O)c4ccc([N+](=O)[O-])cc4)ccc3nc12 | 8 | 6.5 | 0 | 15.8 | 18.2 |
| COC(=O)c1cccc2nc3cc(S(=O)(=O)c4ccc(C)cc4)ccc3nc12 | 22.2 | 33.3 | 17.5 | 13.5 | 8 |
| COC(=O)c1cccc2nc3cc(C(=O)C(Cl)(Cl)Cl)ccc3nc12 | 12 | 0 | 4.8 | 5.3 | 21.8 |
| COC(=O)c1cccc2nc3c(NC(=O)CCCCl)c([N+](=O)[O-])ccc3nc12 | 35 | 20.5 | 40.4 | 16.3 | 34.4 |
| COC(=O)c1cccc2nc3c(N)c([N+](=O)[O-])cc([N+](=O)[O-])c3nc12 | 22.2 | 21.7 | 57.6 | 32 | 50 |
| CCCCOC(=O)c1cccc2nc3c(NC(=O)CCCCl)c([N+](=O)[O-])ccc3nc12 | 11.1 | 17.4 | 51.5 | 16 | 37.1 |
| CCCCOC(=O)c1cccc2nc3c(N)c([N+](=O)[O-])cc([N+](=O)[O-])c3nc12 | 5.6 | 17.4 | 53 | 24 | 42.9 |
| CCCCOC(=O)c1cccc2nc3c([N+](=O)[O-])c(N)ccc3nc12 | 12.5 | 17.2 | 25 | 17.9 | 16.1 |
| Nc1ccc2nc3c(C(=O)O)cccc3nc2c1 | 11.1 | 5.1 | 1.6 | 2.7 | 4.9 |
